Laboratory results published in ChEMBL document CHEMBL3352515, “Design, synthesis, antiviral and cytostatic activity of ω-(1H-1,2,3-triazol-1-yl)(polyhydroxy)alkylphosphonates as acyclic nucleotide analogues” (Bioorg Med Chem, 2014).
Activity calls are given as the source filed them. The calls are words filed in the database; no cut-off is given here.

Assays:
[1] = test system: Vesicular stomatitis virus; assay: Antiviral activity against Vesicular stomatitis virus infected in HeLa cells assessed as inhibition of virus-induced cytopathogenicity; type: functional, organism-based
How it was run: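 HeLa cell monolayers (confluent) were infected with 100 CCID50 of VSV in the presence of serial compound concentrations. Viral cytopathicity was read when complete in untreated infected controls. EC50 is the concentration that reduced virus-induced cytopathogenicity by 50%.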

CCRF-CEM = assay: Cytostatic activity against human CEM cells assessed as inhibition of proliferation after 72 hrs by Coulter cell counting method; type: functional, cell-based
How it was run: (§1)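 (5–7.5) × 10⁴ tumor cells per well were exposed to test compound at 37 °C in humidified CO₂. Incubation ran 48 h for L1210 and 72 h for CEM and HeLa. Cells were then counted in a Coulter counter. IC₅₀ is the concentration that inhibits cell proliferation by 50%.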

L1210 = assay: Cytostatic activity against mouse L1210 cells assessed as inhibition of proliferation after 48 hrs by Coulter cell counting method; type: functional, cell-based; settings: L1210, 48 h; how it was run: as §1
HeLa = assay: Cytostatic activity against human HeLa cells assessed as inhibition of proliferation after 72 hrs by Coulter cell counting method; type: functional, cell-based; how it was run: as §1
Influenza A virus H3N2 = assay: Antiviral activity against Influenza A virus H3N2 infected in MDCK cells assessed as inhibition of virus-induced cytopathogenicity; type: functional, organism-based
How it was run: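 Confluent MDCK cell cultures were infected in the presence of varying compound concentrations. Cytopathicity was recorded once complete in untreated virus-infected controls, scored visually and by MTS colorimetric assay. EC50 is the concentration that reduced virus-induced cytopathogenicity by 50%.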

[2] = Cytotoxicity against MDCK cells assessed as reduction in cell viability by MTS assay; type: cell-based, Canis lupus familiaris; settings: dog
How it was run: (§2)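 Uninfected host cells were exposed to test compound, and viability was read by the colorimetric MTS assay. CC₅₀ is the concentration causing a 50% decrease in cell viability.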

[3] = test system: Respiratory syncytial virus; assay: Antiviral activity against Respiratory syncytial virus infected in HeLa cells assessed as inhibition of virus-induced cytopathogenicity; type: functional, organism-based
How it was run: (§3)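 Confluent host-cell monolayers in 96-well plates were inoculated with 100 CCID₅₀ of virus while exposed to a range of test compound concentrations. Cytopathic effect was scored once it was complete in untreated infected controls. EC₅₀ is the concentration that reduces virus-induced cytopathogenicity by 50%.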

Felid alphaherpesvirus 1 = assay: Antiviral activity against Feline herpesvirus 1 infected in HEL cells assessed as inhibition of virus-induced cytopathogenicity; type: functional, organism-based; settings: for EC50: Felid alphaherpesvirus 1, HEL; how it was run: as §3
Human alphaherpesvirus 1 = assay: Antiviral activity against HSV-1 infected in HEL cells assessed as inhibition of virus-induced cytopathogenicity; type: functional, organism-based; how it was run: as §3
Human alphaherpesvirus 2 = assay: Antiviral activity against HSV-2 infected in HEL cells assessed as inhibition of virus-induced cytopathogenicity; type: functional, organism-based; how it was run: as §3
[4] = Cytotoxicity against feline CRFK cells assessed as reduction in cell viability by MTS assay; type: cell-based, Felis catus; settings: cat; how it was run: as §2
Human alphaherpesvirus 3 = assay: Antiviral activity against Thymidine kinase-positive Varicella-zoster virus Oka infected in HEL assessed as reduction in virus plaque formation; type: functional, organism-based; settings: Human alphaherpesvirus 3, strain Oka vaccine
How it was run: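 Confluent HEL fibroblast cultures were inoculated with 20 PFU of VZV together with varying compound concentrations. Plaque formation was recorded once complete in untreated infected controls. EC50 is the concentration that reduced viral plaque formation by 50%.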

Structure (SMILES) | IC50 (CCRF-CEM) [µM] | IC50 (L1210) [µM] | IC50 (HeLa) [µM] | also measured
NC(=O)c1ncn([C@@H]2O[C@H](CO)[C@@H](O)[C@H]2O)n1 [RIBAVIRIN] |  |  |  | EC50 [1]: 17 µM
CC(=O)Nc1ccn(Cc2cn(C[C@H]3OC(C)(C)O[C@H]3[C@@H](O)P(=O)(OCc3ccccc3)OCc3ccccc3)nn2)c(=O)n1 | > 200 | > 200 | > 200 | 
O=c1ccccn1Cc1cn(C[C@H](OCc2ccccc2)[C@H](O)P(=O)(OCc2ccccc2)OCc2ccccc2)nn1 | 101 | 76 | 28 | 
O=c1ccccn1Cc1cn(C[C@H](OCc2ccccc2)[C@@H](O)P(=O)(OCc2ccccc2)OCc2ccccc2)nn1 | 90 | 63 | 45 | 
CC(=O)Nc1ccn(Cc2cn(C[C@@H]3OC(C)(C)O[C@H]3[C@@H](O)P(=O)(OCc3ccccc3)OCc3ccccc3)nn2)c(=O)n1 | > 200 | > 200 | > 200 | 
Cc1cn(Cc2cn(C[C@H]3OC(C)(C)O[C@H]3[C@@H](O)P(=O)(OCc3ccccc3)OCc3ccccc3)nn2)c(=O)[nH]c1=O | > 200 | 122 | > 200 | 
CC1(C)O[C@@H]([C@@H](O)P(=O)(OCc2ccccc2)OCc2ccccc2)[C@H](Cn2cc(Cn3cnc4c(N)ncnc43)nn2)O1 | > 200 | > 200 |  | 
Nc1ncnc2c1ncn2Cc1cn(C[C@H](OCc2ccccc2)[C@H](O)P(=O)(OCc2ccccc2)OCc2ccccc2)nn1 | 76 | 46 | 80 | 
CC(=O)Nc1ccn(Cc2cn(C[C@H](OCc3ccccc3)[C@@H](O)P(=O)(OCc3ccccc3)OCc3ccccc3)nn2)c(=O)n1 | 169 | 153 | > 200 | 
Nc1ncnc2c1ncn2Cc1cn(C[C@H](OCc2ccccc2)[C@@H](O)P(=O)(OCc2ccccc2)OCc2ccccc2)nn1 | 78 | 66 | 81 | 
Cn1c(=O)c2c(ncn2Cc2cn(C[C@H](OCc3ccccc3)[C@@H](O)P(=O)(OCc3ccccc3)OCc3ccccc3)nn2)n(C)c1=O | 71 | 71 | 79 | 
Cn1c(=O)c2c(nc(Cl)n2Cc2cn(C[C@H](OCc3ccccc3)[C@H](O)P(=O)(OCc3ccccc3)OCc3ccccc3)nn2)n(C)c1=O | 25 | 22 | 86 | 
Cn1c(=O)c2c(ncn2Cc2cn(C[C@H]3OC(C)(C)O[C@H]3[C@@H](O)P(=O)(OCc3ccccc3)OCc3ccccc3)nn2)n(C)c1=O | > 200 | > 200 | > 200 | 
Cc1cn(Cc2cn(C[C@H](O)[C@@H](O)P(=O)(O)O)nn2)c(=O)[nH]c1=O | > 200 | > 200 | > 200 | 
O=c1ccn(Cc2cn(C[C@H](OCc3ccccc3)[C@@H](O)P(=O)(OCc3ccccc3)OCc3ccccc3)nn2)c(=O)[nH]1 | > 200 | > 200 | > 200 | 
CC1(C)O[C@@H]([C@@H](O)P(=O)(OCc2ccccc2)OCc2ccccc2)[C@@H](Cn2cc(Cn3ccc(=O)[nH]c3=O)nn2)O1 | > 200 | > 200 | > 200 | 
Cn1cnc2c1c(=O)n(Cc1cn(C[C@@H]3OC(C)(C)O[C@H]3[C@@H](O)P(=O)(OCc3ccccc3)OCc3ccccc3)nn1)c(=O)n2C | 142 | 145 | > 200 | 
CC1(C)O[C@@H]([C@@H](O)P(=O)(OCc2ccccc2)OCc2ccccc2)[C@H](Cn2cc(Cn3ccc(=O)[nH]c3=O)nn2)O1 | > 200 | > 200 | 118 | 
CC1(C)O[C@@H]([C@@H](O)P(=O)(OCc2ccccc2)OCc2ccccc2)[C@@H](Cn2cc(Cn3cnc4c(N)ncnc43)nn2)O1 | 140 | 98 | > 200 | 
CC(=O)c1cn(Cc2cn(C[C@H](OCc3ccccc3)[C@H](O)P(=O)(OCc3ccccc3)OCc3ccccc3)nn2)c2ccccc12 | 16 | 15 | 13 | 

Structure (SMILES) | IC50 (CCRF-CEM) [µM] | IC50 (L1210) [µM] | IC50 (HeLa) [µM] | also measured
O=c1cnn(Cc2cn(C[C@H](OCc3ccccc3)[C@H](O)P(=O)(OCc3ccccc3)OCc3ccccc3)nn2)c(=O)[nH]1 | 81 | 71 | 122 | 
Cn1cnc2c1c(=O)n(Cc1cn(C[C@H]3OC(C)(C)O[C@H]3[C@@H](O)P(=O)(OCc3ccccc3)OCc3ccccc3)nn1)c(=O)n2C | 115 | 86 | > 200 | 
Cc1cn(Cc2cn(C[C@H](OCc3ccccc3)[C@@H](O)P(=O)(OCc3ccccc3)OCc3ccccc3)nn2)c(=O)[nH]c1=O | > 200 | > 200 | > 200 | EC50 (Influenza A virus H3N2): 20 µM; CC50 [2]: > 100 µM; MCC [2]: > 100 µM
O=C(c1ccccc1)n1c(=O)c2ccccc2n(Cc2cn(C[C@H](OCc3ccccc3)[C@@H](O)P(=O)(OCc3ccccc3)OCc3ccccc3)nn2)c1=O | 4.7 | 4.1 | 7.1 | inhibition [3]: inactive; inhibition [1]: inactive
CCOP(=O)(CCCn1cc(Cn2c(=O)n(C(=O)c3ccccc3)c(=O)c3ccccc32)nn1)OCC |  |  |  | EC50 (Felid alphaherpesvirus 1): 24 µM
Cc1cn(Cc2cn(C[C@@H]3OC(C)(C)O[C@H]3[C@@H](O)P(=O)(OCc3ccccc3)OCc3ccccc3)nn2)c(=O)[nH]c1=O | > 200 | 139 | 107 | 
O=C(c1ccccc1)n1c(=O)c2ccccc2n(Cc2cn(C[C@H](OCc3ccccc3)[C@H](O)P(=O)(OCc3ccccc3)OCc3ccccc3)nn2)c1=O | 4.7 | 4.7 | 5.1 | EC50 (Human alphaherpesvirus 1; Human alphaherpesvirus 1, HEL): 2.9 µM; EC50 (Human alphaherpesvirus 2; Human alphaherpesvirus 2, HEL): 4 µM; EC50 (Felid alphaherpesvirus 1): 4 µM; MCC [4]: ≥ 4 µM
Cn1cnc2c1c(=O)n(Cc1cn(C[C@H](OCc3ccccc3)[C@H](O)P(=O)(OCc3ccccc3)OCc3ccccc3)nn1)c(=O)n2C | 68 | 58 | 76 | 
O=c1ccn(Cc2cn(C[C@H](OCc3ccccc3)[C@H](O)P(=O)(OCc3ccccc3)OCc3ccccc3)nn2)c(=O)[nH]1 | 91 | 86 | 66 | inhibition (Felid alphaherpesvirus 1): inactive
Cn1c(=O)c2c(ncn2Cc2cn(C[C@H](OCc3ccccc3)[C@H](O)P(=O)(OCc3ccccc3)OCc3ccccc3)nn2)n(C)c1=O | 72 | 56 | 83 | 
Cn1c(=O)c2c(nc(Cl)n2Cc2cn(C[C@H]3OC(C)(C)O[C@H]3[C@@H](O)P(=O)(OCc3ccccc3)OCc3ccccc3)nn2)n(C)c1=O | 51 | 58 | 85 | EC50 (Human alphaherpesvirus 3): 55.7 µM
CC(=O)c1cn(Cc2cn(C[C@H](OCc3ccccc3)[C@@H](O)P(=O)(OCc3ccccc3)OCc3ccccc3)nn2)c2ccccc12 | > 200 | > 200 | > 200 | 
Cn1c(=O)c2c(nc(Cl)n2Cc2cn(C[C@H](OCc3ccccc3)[C@@H](O)P(=O)(OCc3ccccc3)OCc3ccccc3)nn2)n(C)c1=O | 27 | 70 | > 200 | 
Cc1cn(Cc2cn(C[C@H](OCc3ccccc3)[C@H](O)P(=O)(OCc3ccccc3)OCc3ccccc3)nn2)c(=O)[nH]c1=O | 83 | 85 | 64 | 
Cn1c(=O)c2c(nc(Cl)n2Cc2cn(C[C@@H]3OC(C)(C)O[C@H]3[C@@H](O)P(=O)(OCc3ccccc3)OCc3ccccc3)nn2)n(C)c1=O | > 200 | > 200 | > 200 | 
O=C(c1ccccc1)n1c(=O)ccn(Cc2cn(C[C@H](O)[C@@H](O)P(=O)(O)O)nn2)c1=O | > 200 | > 200 | > 200 | 
Cn1cnc2c1c(=O)n(Cc1cn(C[C@H](OCc3ccccc3)[C@@H](O)P(=O)(OCc3ccccc3)OCc3ccccc3)nn1)c(=O)n2C | 82 | 71 | 78 | 
CC(=O)Nc1ccn(Cc2cn(C[C@H](OCc3ccccc3)[C@H](O)P(=O)(OCc3ccccc3)OCc3ccccc3)nn2)c(=O)n1 | 82 | 96 | 160 | 
O=C(c1ccccc1)n1c(=O)ccn(Cc2cn(C[C@H](OCc3ccccc3)[C@H](O)P(=O)(OCc3ccccc3)OCc3ccccc3)nn2)c1=O | 21 | 21 | 57 | inhibition (Human alphaherpesvirus 1): inactive; inhibition (Human alphaherpesvirus 2): inactive
O=C(c1ccccc1)n1c(=O)ccn(Cc2cn(C[C@H](OCc3ccccc3)[C@@H](O)P(=O)(OCc3ccccc3)OCc3ccccc3)nn2)c1=O | 21 | 26 | 76 | EC50 ([3]; human respiratory syncytial virus): 12 µM; EC50 [1]: 9 µM
